ChEMBL document CHEMBL4665669, “Novel tertiary sulfonamide derivatives containing benzimidazole moiety as potent anti-gastric cancer agents: Design, synthesis and SAR studies” (Eur J Med Chem, 2019)
The source made the active and inactive calls. No cut-off for these calls is given here.

Assays:
[1] = system: MGC-803; assay: Inhibition of colony formation in human MGC-803 cells at 0.5 to 1.5 umol/L after 7 days by crystal violet staining based assay; format: functional, cell-based; details: dose micromol/L 0.5-1.5, time 7.0 day
Outline: (§1)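 5000 cells per well seeded and held 24 h at 37 °C, 5% CO2, then exposed to graded concentrations (0.5, 1, 1.5 µmol/L). After 7 days the medium was removed and wells were washed twice with PBS. Colonies fixed in 4% paraformaldehyde and stained with 0.1% crystal violet.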

[2] = system: HGC-27; assay: Inhibition of Ras/Raf/MEK/ERK signalling pathway in human HGC-27 cells assessed as decrease in c-Raf phosphorylation after 48 hrs by Western blot analysis; format: cell-based; details: dose micromol/L 0.5-1.5, time 48.0 hrs
Outline: (§2)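 Cells treated with graded concentrations or DMSO for 48 h, then harvested and lysed. Lysates denatured, resolved by SDS-PAGE and transferred to nitrocellulose. Membranes blocked with 5% skimmed milk and probed with primary antibodies at 4 °C for 8 h, then with secondary antibodies. Bands detected by ECL.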

[3] = system: HGC-27; assay: Cell cycle arrest at M phase in human HGC-27 cells assessed as upregulation of p-Histone-3 level at 0.5 to 1.5 umol/L after 48 hrs by Western blot analysis; format: functional, cell-based; details: dose micromol/L 0.5-1.5, time 48.0 hrs
Outline: (§3)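 Western blot. Cells were treated with compound concentrations or DMSO for 48 h, then lysed, and lysates were denatured, run on SDS-PAGE and transferred to nitrocellulose. After blocking in 5% skimmed milk, membranes were incubated with primary antibodies at 4 °C for 8 h, then secondary antibodies, with ECL detection.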

[4] = system: MGC-803; assay: Induction of apoptosis in human MGC-803 cells assessed as downregulation of Mcl-1 level at 0.5 to 1.5 umol/L after 48 hrs Western blot analysis; format: functional, cell-based; details: dose micromol/L 0.5-1.5, time 48.0 hrs; outline: as §3
[5] = system: MGC-803; assay: Cell cycle arrest in human MGC-803 cells assessed as accumulation at G2/M phase at 0.5 to 1.5 umol/L after 48 hrs by RNase/propidium iodide staining based flow cytometry; format: functional; details: dose micromol/L 0.5-1.5, time 48.0 hrs
Outline: (§4)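 MGC-803, SGC-7901 and HGC-27 cells were seeded in 6-well plates and treated 48 h with compound or DMSO. Cells were then harvested and fixed in 70% cold ethanol at 4 °C for 8 h, and cell-cycle phase distribution was quantified by flow cytometry.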

[6] = system: MGC-803; assay: Cell cycle arrest at M phase in human MGC-803 cells assessed as upregulation of p-Histone-3 level at 0.5 to 1.5 umol/L after 48 hrs by Western blot analysis; format: functional, cell-based; details: dose micromol/L 0.5-1.5, time 48.0 hrs; outline: as §3
[7] = system: HGC-27; assay: Induction of apoptosis in human HGC-27 cells assessed as upregulation of NOXA level at 0.5 to 1.5 umol/L after 48 hrs Western blot analysis; format: functional, cell-based; details: dose micromol/L 0.5-1.5, time 48.0 hrs; outline: as §3
[8] = system: SGC-7901; assay: Induction of apoptosis in human SGC-7901 cells induction of DNA fragmentation at 0.5 to 1.5 umol/L after 48 hrs by imaging analysis; format: functional, cell-based; details: dose micromol/L 0.5-1.5, time 48.0 hrs
[9] = system: HGC-27; assay: Inhibition of Akt/mTOR signalling pathway in human HGC-27 cells assessed as decrease in AKT phosphorylation at Ser473 residue at 0.5 to 1.5 umol/L after 48 hrs by Western blot analysis; format: cell-based; details: dose micromol/L 0.5-1.5, time 48.0 hrs; outline: as §2
[10] = system: GES1; assay: Cytotoxicity against human GES1 cells assessed as inhibition of cell proliferation after 48 hrs by MTT assay; format: cell-based; details: GES1, 48 h
Outline: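 Normal gastric epithelial GES-1 cells were exposed to compound for 48 h. MTT was then added for 4 h at 37 °C. Formazan was dissolved in DMSO after the supernatant was removed, and absorbance was read at 490 nm. IC50 was computed from three independent experiments, given as mean SD.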

[11] = system: MGC-803; assay: Induction of apoptosis in human MGC-803 cells after 48 hrs by flow cytometry analysis; format: functional, cell-based; details: dose micromol/L 0.5-1.5, time 48.0 hrs
[12] = system: MGC-803; assay: Anticancer activity against human MGC-803 cells assessed as inhibition of cell proliferation after 48 hrs by MTT assay; format: functional, cell-based
Outline: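 MTT assay with 48 h compound exposure. MTT solution was then added and incubated 4 h at 37 °C, the supernatant discarded and formazan dissolved in DMSO, with absorbance read at 490 nm. IC50 values were calculated from three independent experiments, reported as mean SD.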

[13] = Selectivity index, ratio of IC50 for human GES1 cells to IC50 for human MGC-803 cells assessed as inhibition of cell proliferation after 48 hrs by MTT assay
Outline: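 Fold selectivity is the IC50 in GES-1 normal gastric epithelial cells divided by the IC50 in the gastric cancer line (HGC-27, MGC-803 or SGC-7901). Both IC50s come from 48 h exposure, MTT (4 h, 37 °C), DMSO solubilisation and 490 nm absorbance, with three independent experiments.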

[14] = system: HGC-27; assay: Inhibition of Ras/Raf/MEK/ERK signalling pathway in human HGC-27 cells assessed as decrease in MEK1 phosphorylation after 48 hrs by Western blot analysis; format: cell-based; details: dose micromol/L 0.5-1.5, time 48.0 hrs; outline: as §2
[15] = system: HGC-27; assay: Inhibition of Akt/mTOR signalling pathway in human HGC-27 cells assessed as decrease in mTOR phosphorylation at Ser2448 residue at 0.5 to 1.5 umol/L after 48 hrs by Western blot analysis; format: cell-based; details: dose micromol/L 0.5-1.5, time 48.0 hrs; outline: as §2
[16] = system: SGC-7901; assay: Induction of apoptosis in human SGC-7901 cells after 48 hrs by flow cytometry analysis; format: functional, cell-based; details: dose micromol/L 0.5-1.5, time 48.0 hrs
[17] = system: MGC-803; assay: Induction of apoptosis in human MGC-803 cells assessed as upregulation of NOXA level at 0.5 to 1.5 umol/L after 48 hrs Western blot analysis; format: functional, cell-based; details: dose micromol/L 0.5-1.5, time 48.0 hrs; outline: as §3
[18] = system: SGC-7901; assay: Inhibition of Ras/Raf/MEK/ERK signalling pathway in human SGC-7901 cells assessed as effect on RAS level at 0.5 to 1.5 umol/L after 48 hrs by Western blot analysis; format: cell-based; details: dose micromol/L 0.5-1.5, time 48.0 hrs; outline: as §2
[19] = system: HGC-27; assay: Cell cycle arrest in human HGC-27 cells assessed as accumulation at G2/M phase at 0.5 to 1.5 umol/L after 48 hrs by RNase/propidium iodide staining based flow cytometry; format: functional; details: dose micromol/L 0.5-1.5, time 48.0 hrs; outline: as §4
[20] = system: MGC-803; assay: Induction of apoptosis in human MGC-803 cells assessed as downregulation of Bcl-2 level at 0.5 to 1.5 umol/L after 48 hrs Western blot analysis; format: functional, cell-based; details: dose micromol/L 0.5-1.5, time 48.0 hrs; outline: as §3
[21] = system: HGC-27; assay: Inhibition of colony formation in human HGC-27 cells at 0.5 to 1.5 umol/L after 7 days by crystal violet staining based assay; format: functional, cell-based; details: dose micromol/L 0.5-1.5, time 7.0 day; outline: as §1
[22] = system: HGC-27; assay: Induction of apoptosis in human HGC-27 cells assessed as cleavage of caspase-7 at 0.5 to 1.5 umol/L after 48 hrs Western blot analysis; format: functional, cell-based; details: dose micromol/L 0.5-1.5, time 48.0 hrs; outline: as §3
[23] = system: HGC-27; assay: Induction of apoptosis in human HGC-27 cells induction of DNA fragmentation at 0.5 to 1.5 umol/L after 48 hrs by imaging analysis; format: functional, cell-based; details: dose micromol/L 0.5-1.5, time 48.0 hrs
[24] = system: HGC-27; assay: Inhibition of Ras/Raf/MEK/ERK signalling pathway in human HGC-27 cells assessed as decrease in ERK1/2 phosphorylation after 48 hrs by Western blot analysis; format: cell-based; details: dose micromol/L 0.5-1.5, time 48.0 hrs; outline: as §2

With COc1cc(N(Cc2nc3ccccc3[nH]2)S(=O)(=O)c2ccc(C)cc2)cc(OC)c1OC the inhibition [1] was “Active”, the inhibition [2] was “Dose-dependent effect” and the Activity [3] was “Active”. The Activity [4] was “Active”, the Activity [5] was “Active” and the Activity [6] was “Active”. For the same compound, the Activity [7] was “Active”, the Activity [8] was “Active” and the inhibition [9] was “Active”. For the same compound, the IC50 [10] was 15.2 µM, the Activity [11] was “Dose-dependent effect” and the Activity [12] was “Dose-dependent effect”. The IC50 ([12]; MGC-803, 48 h) was 1.02 µM, the “Ratio IC50” value [13] was 14.9 and the inhibition [14] was “Dose-dependent effect”. For the same compound, the inhibition [15] was “Active”, the Activity [16] was “Dose-dependent effect” and the Activity [17] was “Active”. For the same compound, the inhibition [18] was “inactive”, the Activity [19] was “Active” and the Activity [20] was “Active”. The inhibition [21] was “Active”, the Activity [22] was “Active” and the Activity [23] was “Active”. For the same compound, the inhibition [24] was “Dose-dependent effect”.
